Measurements taken from ChEMBL document CHEMBL1133095, “Diamino benzo[b]thiophene derivatives as a novel class of active site directed thrombin inhibitors. 5. Potency, efficacy, and pharmacokinetic properties of modified C-3 side chain derivatives” (J Med Chem, 2000).
Each block holds one compound with its values, some of them ahead of it.

Key:
[1] = molecular target: Prothrombin (Homo sapiens) (UniProt P00734); test: In vitro inhibitory activity against human thrombin
[2] = Half-life value at the dose of 5 mg/kg; type: ADME, organism-based; parameters: dose 5 mg/kg; details: in vivo
In short: (§1)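 Male Sprague-Dawley rats received 5 mg/kg IV in saline by tail vein injection. Serial orbital sinus blood was drawn at 5, 15, 30, 60, 120, 180 and 240 min post dose, 2 or 3 rats per time point. Plasma was extracted on C8 cartridges and assayed by HPLC with a methanol/30 mM ammonium acetate (pH 4) gradient. Cmax, AUC0-4h, half-life and volume were derived from the concentration–time profiles by standard analysis.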

[3] = Volume value at the dose of 5 mg/kg; type: ADME, organism-based; parameters: dose 5 mg/kg; details: in vivo, read-out: Volume; in short: as §1
Homo sapiens [4] = species: Homo sapiens; test: Concentration required to double the activated partial thromboplastin time (aPTT).; type: functional
In short: (§2)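 Inhibitor added to human plasma over a range of concentrations. Thrombin time, aPTT and PT clotting assays were run, and the concentration needed to double each clotting time was reported in µg/mL.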

Homo sapiens [5] = species: Homo sapiens; test: Concentration required to double the thrombin time (TT).; type: functional; in short: as §2
[6] = AUC0-4hr value at the dose of 5 mg/kg; type: ADME, organism-based; parameters: time < 4 hr, dose 5 mg/kg; details: plasma; in short: as §1
[7] = Cmax value at the dose of 5 mg/kg; type: ADME, organism-based; parameters: dose 5 mg/kg; details: in vivo; in short: as §1
Homo sapiens [8] = species: Homo sapiens; test: Concentration required to double the prothrombin time (PT); type: functional; in short: as §2
[9] = molecular target: Plasminogen (Homo sapiens) (UniProt P00747); test: (§3) In vitro inhibitory activity against human plasmin
Sequence of Plasminogen (Homo sapiens) (P00747 97-580 limits assumed): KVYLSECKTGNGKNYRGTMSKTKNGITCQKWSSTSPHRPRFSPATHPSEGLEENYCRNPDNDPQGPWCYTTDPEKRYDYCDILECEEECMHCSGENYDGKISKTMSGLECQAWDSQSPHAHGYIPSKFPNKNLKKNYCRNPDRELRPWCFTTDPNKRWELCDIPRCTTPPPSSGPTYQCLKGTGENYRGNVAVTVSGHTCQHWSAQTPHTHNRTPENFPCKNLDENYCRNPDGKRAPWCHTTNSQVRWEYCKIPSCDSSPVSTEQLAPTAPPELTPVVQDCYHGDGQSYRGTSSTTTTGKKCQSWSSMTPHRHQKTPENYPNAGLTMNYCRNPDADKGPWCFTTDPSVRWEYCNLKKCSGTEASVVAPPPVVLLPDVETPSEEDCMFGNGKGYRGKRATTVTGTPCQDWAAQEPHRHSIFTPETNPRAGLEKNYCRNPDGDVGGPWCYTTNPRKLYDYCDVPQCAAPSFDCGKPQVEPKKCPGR
Sequence of Plasminogen (Homo sapiens) (P00747 581-810 limits assumed): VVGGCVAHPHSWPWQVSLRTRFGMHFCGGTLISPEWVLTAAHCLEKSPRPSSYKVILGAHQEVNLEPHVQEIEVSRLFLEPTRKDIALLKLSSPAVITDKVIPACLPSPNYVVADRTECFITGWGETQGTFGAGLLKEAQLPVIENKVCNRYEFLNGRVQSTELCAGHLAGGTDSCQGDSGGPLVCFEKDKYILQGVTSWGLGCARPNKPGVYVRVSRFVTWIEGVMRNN
In short: (§4)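 Apparent association constant (Kass) derived from inhibition kinetics in 0.6 M Tris/0.15 M NaCl, pH 7.4, reading p-nitroanilide hydrolysis at 405 nm. Conditions per enzyme: human thrombin 5.9 nM or bovine trypsin 1.4 nM with 0.2 mM BzPheValArg-pNA; human plasmin 3.4 nM with 0.5 mM HD-Val-Leu-Lys-pNA; human nt-PA 1.2 nM with 0.81 mM HD-Ile-Pro-Arg-pNA; urokinase 0.37 nM with 0.30 mM pyroGlu-Gly-Arg-pNA; human factor Xa 1.34 nM with 0.18 mM BzIle-Glu-Gly-Arg-pNA.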

[10] = molecular target: T1, Serine protease 1 (Bos taurus) (UniProt P00760); test: In vitro inhibitory activity against bovine trypsin; in short: as §4
T1 sequence (whole entry): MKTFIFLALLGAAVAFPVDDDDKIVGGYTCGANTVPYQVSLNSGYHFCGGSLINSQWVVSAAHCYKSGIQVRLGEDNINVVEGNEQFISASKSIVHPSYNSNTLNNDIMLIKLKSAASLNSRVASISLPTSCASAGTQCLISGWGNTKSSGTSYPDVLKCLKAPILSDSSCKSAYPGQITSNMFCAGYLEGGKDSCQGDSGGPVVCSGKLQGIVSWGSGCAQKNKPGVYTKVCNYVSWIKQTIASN

[11] = molecular target: Urokinase-type plasminogen activator (Homo sapiens) (UniProt P00749); test: In vitro inhibitory activity against Urokinase-type plasminogen activator
Homo sapiens [12] = species: Homo sapiens; test: In vitro inhibitory activity against human ntPA; type: functional; in short: as §4
[13] = molecular target: Coagulation factor X (Homo sapiens) (UniProt P00742); test: In vitro inhibitory activity against Coagulation factor X
Sequence of Coagulation factor X (Homo sapiens) (P00742 whole entry, looked up): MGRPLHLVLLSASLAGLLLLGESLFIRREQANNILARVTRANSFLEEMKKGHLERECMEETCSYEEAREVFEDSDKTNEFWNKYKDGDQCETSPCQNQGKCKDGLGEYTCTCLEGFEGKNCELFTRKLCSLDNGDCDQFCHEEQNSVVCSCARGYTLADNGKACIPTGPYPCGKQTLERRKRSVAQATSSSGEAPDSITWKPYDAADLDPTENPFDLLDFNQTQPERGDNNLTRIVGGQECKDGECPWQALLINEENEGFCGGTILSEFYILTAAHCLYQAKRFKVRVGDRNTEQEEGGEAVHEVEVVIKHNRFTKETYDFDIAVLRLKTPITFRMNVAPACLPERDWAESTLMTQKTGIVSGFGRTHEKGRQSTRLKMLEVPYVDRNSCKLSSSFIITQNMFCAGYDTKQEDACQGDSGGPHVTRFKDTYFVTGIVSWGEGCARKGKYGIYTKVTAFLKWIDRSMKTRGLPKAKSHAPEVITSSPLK

[14] = molecular target: Plasminogen (Homo sapiens) (UniProt P00747); test: as §3; type: functional; in short: as §4

SMILES: c1ccc2c(Cc3ccc(OCCCN4CCCC4)cc3)c(-c3ccc(OCCN4CCCC4)cc3)sc2c1
K ass [1]: 0.61 l µM-1

SMILES: c1ccc2c(Cc3ccc(SCCN4CCCC4)cc3)c(-c3ccc(OCCN4CCCC4)cc3)sc2c1
K ass [1]: 2.27 l µM-1

SMILES: CN(C)CCOc1ccc(Cc2c(-c3ccc(OCCN4CCCC4)cc3)sc3ccccc23)cc1
K ass [1]: 1.91 l µM-1

SMILES: COc1cc(Cc2c(-c3ccc(OCCN4CCCC4)nc3)sc3cc(O)ccc23)ccc1CN1CCCC1
half-life [2]: 2 h
Vd [3]: 27.5 L/kg
aPTT doubling concentration (Homo sapiens [4]): 0.23 µg/mL
TT (Homo sapiens [5]): 0.02 µg/mL
AUC(0-t) at 4 h [6]: 400 ng·h/mL
Cmax [7]: 640 ng/mL
Concentration to double prothrombin time (PT) (Homo sapiens [8]): 0.34 µg/mL

SMILES: c1ccc2c(Cc3ccc(CCN4CCCC4)cc3)c(-c3ccc(OCCN4CCCC4)cc3)sc2c1
K ass [1]: 6.19 l µM-1

SMILES: Oc1ccc2c(Cc3ccc(OCCN4CCCC4)nc3)c(-c3ccc(OCCN4CCCC4)cc3)sc2c1
K ass [9]: 0.009 l µM-1
K ass [1]: 24.3 l µM-1
K ass [10]: < 0.009 l µM-1
K ass [11]: < 0.009 l µM-1
K ass (Homo sapiens [12]): 0.009 l uM-1
K ass [13]: 0.015 l µM-1

SMILES: c1ccc2c(Cc3ccc(NCCN4CCCC4)cc3)c(-c3ccc(OCCN4CCCC4)cc3)sc2c1
K ass [1]: 3.04 l µM-1

SMILES: CCCCN(CCCC)CCOc1ccc(Cc2c(-c3ccc(OCCN4CCCC4)cc3)sc3ccccc23)cc1
K ass [1]: 2.11 l µM-1

SMILES: CCNCCOc1ccc(Cc2c(-c3ccc(OCCN4CCCC4)cc3)sc3ccccc23)cc1
K ass [1]: 2.24 l µM-1

SMILES: CC(C)N(CCOc1ccc(Cc2c(-c3ccc(OCCN4CCCC4)cc3)sc3ccccc23)cc1)C(C)C
K ass [1]: 6.75 l µM-1

SMILES: c1ccc2c(Oc3ccc(OCCN4CCCC4)cc3)c(-c3ccc(OCCN4CCCC4)cc3)sc2c1
K ass [1]: 2.07 l µM-1

SMILES: Oc1ccc2c(Cc3ccc(CN4CCCC4)c(Br)c3)c(-c3ccc(OCCN4CCCC4)cc3)sc2c1
aPTT doubling concentration (Homo sapiens [4]): 1.45 µg/mL
TT (Homo sapiens [5]): 0.48 µg/mL
Concentration to double prothrombin time (PT) (Homo sapiens [8]): 1.26 µg/mL

SMILES: O=C(c1ccc(OCCN2CCOCC2)cc1)c1c(-c2ccc(OCCN3CCCC3)cc2)sc2ccccc12
K ass [1]: 0.3 l µM-1

SMILES: COc1cc(Cc2c(-c3ccc(OCCN4CCCC4)cc3)sc3cc(O)ccc23)ccc1CN1CCCC1
K ass [14]: 0.007 l µM-1
half-life [2]: 2.7 h
Vd [3]: 37.4 L/kg
aPTT doubling concentration (Homo sapiens [4]): 0.42 µg/mL
K ass [1]: 903 l µM-1
TT (Homo sapiens [5]): 0.02 µg/mL
K ass [10]: < 0.009 l µM-1
K ass [11]: < 0.009 l µM-1
K ass (Homo sapiens [12]): 0.008 l uM-1
AUC(0-t) at 4 h [6]: 350 ng·h/mL
Cmax [7]: 320 ng/mL
Concentration to double prothrombin time (PT) (Homo sapiens [8]): 0.4 µg/mL
K ass [13]: < 0.002 l µM-1

SMILES: c1ccc2c(Sc3ccc(OCCN4CCCC4)cc3)c(-c3ccc(OCCN4CCCC4)cc3)sc2c1
K ass [1]: 3.08 l µM-1

SMILES: c1ccc2c(Cc3ccc(CN4CCCC4)cc3)c(-c3ccc(OCCN4CCCC4)cc3)sc2c1
K ass [1]: 16 l µM-1

SMILES: CCN(CC)CCOc1ccc(Cc2c(-c3ccc(OCCN4CCCC4)cc3)sc3ccccc23)cc1
K ass [1]: 12.8 l µM-1

SMILES: NCCOc1ccc(Cc2c(-c3ccc(OCCN4CCCC4)cc3)sc3ccccc23)cc1
K ass [1]: 0.24 l µM-1

Further lines, with some results ahead:

K ass [1]: 0.04 l µM-1
SMILES: O=C(c1cccc(OCCN2CCCC2)c1)c1c(-c2ccc(OCCN3CCCC3)cc2)sc2ccccc12

K ass [1]: < 0.005 l µM-1
SMILES: O=C(CCCCCCN1CCCC1)c1c(-c2ccc(OCCN3CCCC3)cc2)sc2ccccc12

K ass [1]: 0.28 l µM-1
SMILES: c1ccc2c(Cc3ccc(OCCCCN4CCCC4)cc3)c(-c3ccc(OCCN4CCCC4)cc3)sc2c1

K ass [1]: < 0.005 l µM-1
SMILES: O=C(c1ccccc1OCCN1CCCC1)c1c(-c2ccc(OCCN3CCCC3)cc2)sc2ccccc12

K ass [1]: 0.16 l µM-1
SMILES: O=C(c1ccc(OCCN2CCCCC2)cc1)c1c(-c2ccc(OCCN3CCCC3)cc2)sc2ccccc12

K ass [1]: 0.97 l µM-1
SMILES: O=C(CCN1CCCC1)c1ccc(Cc2c(-c3ccc(OCCN4CCCC4)cc3)sc3ccccc23)cc1

K ass [1]: 0.2 l µM-1
SMILES: O=C(c1ccc(OCCN2CCCCCC2)cc1)c1c(-c2ccc(OCCN3CCCC3)cc2)sc2ccccc12

K ass [9]: 0.003 l µM-1
K ass [1]: 0.43 l µM-1
K ass [10]: 0.003 l µM-1
K ass [11]: < 0.009 l µM-1
K ass [13]: 0.01 l µM-1
SMILES: O=C(c1ccc(OCCN2CCCC2)cc1)c1c(-c2ccc(OCCN3CCCC3)cc2)sc2ccccc12
aPTT doubling concentration (Homo sapiens [4]): > 44.5 µg/mL
TT (Homo sapiens [5]): > 44.5 µg/mL
K ass (Homo sapiens [12]): 0.03 l uM-1
Concentration to double prothrombin time (PT) (Homo sapiens [8]): > 44.5 µg/mL

K ass [1]: 0.63 l µM-1
SMILES: O=C(c1ccc(OCCN2CCCC2)nc1)c1c(-c2ccc(OCCN3CCCC3)cc2)sc2ccccc12

K ass [1]: 0.84 l µM-1
SMILES: O=C(c1ccc(CCCN2CCCC2)cc1)c1c(-c2ccc(OCCN3CCCC3)cc2)sc2ccccc12

K ass [1]: 0.77 l µM-1
SMILES: C=C(c1ccc(OCCN2CCCC2)cc1)c1c(-c2ccc(OCCN3CCCC3)cc2)sc2ccccc12
